The target in the test is KIX-KID interaction (Homo sapiens, UniProt P16220+Q92793). The test is described as follows: KIX-KID split renilla luciferase. It counts as biochemical. In outline:
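RLuc split into N-terminal (RLucN) and C-terminal (RLucC) halves. RLucC-KIX and KID-RLucN fusions combined with a range of test compound concentrations (top 50 or 100 μM) at 4 °C. Residual RLuc luminescence read after 20 h. Stocks in DMSO, or DMF for one unstable compound. IC50 in μM from at least two independent experiments, each in duplicate.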

This is an account of results in publication PMC3783659 (Bioorganic & medicinal chemistry letters, 2013).

Sequence of KIX-KID interaction (Q92793 587-666 limits assumed): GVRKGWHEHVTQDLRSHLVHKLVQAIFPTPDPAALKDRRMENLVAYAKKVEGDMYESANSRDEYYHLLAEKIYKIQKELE
Sequence of KIX-KID interaction (P16220 87-146 limits assumed): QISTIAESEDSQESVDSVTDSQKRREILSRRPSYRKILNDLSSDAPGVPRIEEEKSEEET

In the case of `O=[N+]([O-])c1ccc(Sc2cccc[n+]2[O-])c2nonc12` [compound 1, 2-[(7-nitrobenzo[c][1,2,5]oxadiazol-4-yl)thio]pyridine 1-oxide], where the note is “NCI diversity set screen at 10 μM”, the “Inhibition of KIX-KID interaction in initial screen” value is “consistently shown to efficaciously inhibit KIX-KID interaction”.
In the case of `O=[N+]([O-])c1cc(NCc2cccc3nonc23)ccc1Cl` [9a], the “KIX-KID inhibition (IC50)” value (split RLuc assay, 4 °C, 20 h incubation, mean ± SD) was “inactive”.
